According to ChEMBL document CHEMBL3352809, “Discovery of a Negative Allosteric Modulator of GABAB Receptors” (ACS Med Chem Lett, 2014):
The source made the active and inactive calls. The calls are words filed in the database; no cut-off is given here.

Experiments:
[1] = biological target: Metabotropic glutamate receptor 5 (Homo sapiens) (UniProt P41594); assay: Negative allosteric modulation of mGluR5 (unknown origin) expressed in HEK293 cells assessed as inhibition of glutamate-induced Ca2+ release at 50 uM by fluorescence assay; type: functional, cell-based
Chain of Metabotropic glutamate receptor 5 (Homo sapiens) (P41594 21-1212 limits assumed): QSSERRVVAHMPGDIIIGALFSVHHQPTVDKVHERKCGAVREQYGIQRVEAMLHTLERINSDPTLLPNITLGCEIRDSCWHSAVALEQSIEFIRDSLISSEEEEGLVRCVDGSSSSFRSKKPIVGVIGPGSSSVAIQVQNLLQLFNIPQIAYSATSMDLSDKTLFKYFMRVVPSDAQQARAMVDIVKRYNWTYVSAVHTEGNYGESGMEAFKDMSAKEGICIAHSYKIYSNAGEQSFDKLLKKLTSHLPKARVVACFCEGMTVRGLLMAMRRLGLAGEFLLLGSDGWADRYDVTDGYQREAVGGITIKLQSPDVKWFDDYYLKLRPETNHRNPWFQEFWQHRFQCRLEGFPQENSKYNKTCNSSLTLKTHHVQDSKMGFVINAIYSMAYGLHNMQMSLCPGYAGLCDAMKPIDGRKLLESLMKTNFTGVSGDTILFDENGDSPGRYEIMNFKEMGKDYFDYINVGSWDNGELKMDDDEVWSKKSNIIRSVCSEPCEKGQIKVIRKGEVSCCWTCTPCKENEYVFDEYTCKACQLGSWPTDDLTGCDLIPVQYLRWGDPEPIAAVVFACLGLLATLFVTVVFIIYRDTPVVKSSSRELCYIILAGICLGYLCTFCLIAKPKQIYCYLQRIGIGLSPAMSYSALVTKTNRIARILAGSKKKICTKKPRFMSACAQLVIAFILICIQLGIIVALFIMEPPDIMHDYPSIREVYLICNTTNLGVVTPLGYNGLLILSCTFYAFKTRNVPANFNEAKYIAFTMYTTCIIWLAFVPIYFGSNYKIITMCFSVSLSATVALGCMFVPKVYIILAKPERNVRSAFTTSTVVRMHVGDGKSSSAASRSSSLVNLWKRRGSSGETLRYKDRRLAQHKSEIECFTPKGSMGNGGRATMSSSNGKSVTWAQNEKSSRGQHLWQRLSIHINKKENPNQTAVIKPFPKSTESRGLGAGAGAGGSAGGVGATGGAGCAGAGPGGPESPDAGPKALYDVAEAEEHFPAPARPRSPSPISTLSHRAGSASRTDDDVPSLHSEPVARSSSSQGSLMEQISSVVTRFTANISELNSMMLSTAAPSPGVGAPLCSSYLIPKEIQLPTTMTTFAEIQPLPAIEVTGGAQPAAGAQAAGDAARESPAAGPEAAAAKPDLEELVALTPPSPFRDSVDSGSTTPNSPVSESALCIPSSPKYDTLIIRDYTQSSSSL
In short: (§1)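 Test compound was at 50 μM. Agonists were GABA 100 μM for GABA_B and glutamate 10 μM for mGluR1, 2 and 5. Response was compared with agonist alone. Data are mean SEM of three independent experiments.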

[2] = biological target: T1, GABA-B receptor (Homo sapiens) (UniProt Q9UBS5+O75899); assay: Displacement of [3H]CGP54626 from recombinant HA-tagged GB1 subunit/Flag-tagged GB2 subunit receptor (unknown origin) expressed in CHO cells up to 100 uM by scintillation proximity assay; type: cell-based
[3] = biological target: Metabotropic glutamate receptor 2 (Homo sapiens) (UniProt Q14416); assay: Negative allosteric modulation of mGluR2 (unknown origin) expressed in HEK293 cells co-expressing Gqi9 G-protein assessed as inhibition of glutamate-induced Ca2+ release at 50 uM by fluorescence assay; type: functional, cell-based; in short: as §1
Chain of Metabotropic glutamate receptor 2 (Homo sapiens) (Q14416 19-872 limits assumed): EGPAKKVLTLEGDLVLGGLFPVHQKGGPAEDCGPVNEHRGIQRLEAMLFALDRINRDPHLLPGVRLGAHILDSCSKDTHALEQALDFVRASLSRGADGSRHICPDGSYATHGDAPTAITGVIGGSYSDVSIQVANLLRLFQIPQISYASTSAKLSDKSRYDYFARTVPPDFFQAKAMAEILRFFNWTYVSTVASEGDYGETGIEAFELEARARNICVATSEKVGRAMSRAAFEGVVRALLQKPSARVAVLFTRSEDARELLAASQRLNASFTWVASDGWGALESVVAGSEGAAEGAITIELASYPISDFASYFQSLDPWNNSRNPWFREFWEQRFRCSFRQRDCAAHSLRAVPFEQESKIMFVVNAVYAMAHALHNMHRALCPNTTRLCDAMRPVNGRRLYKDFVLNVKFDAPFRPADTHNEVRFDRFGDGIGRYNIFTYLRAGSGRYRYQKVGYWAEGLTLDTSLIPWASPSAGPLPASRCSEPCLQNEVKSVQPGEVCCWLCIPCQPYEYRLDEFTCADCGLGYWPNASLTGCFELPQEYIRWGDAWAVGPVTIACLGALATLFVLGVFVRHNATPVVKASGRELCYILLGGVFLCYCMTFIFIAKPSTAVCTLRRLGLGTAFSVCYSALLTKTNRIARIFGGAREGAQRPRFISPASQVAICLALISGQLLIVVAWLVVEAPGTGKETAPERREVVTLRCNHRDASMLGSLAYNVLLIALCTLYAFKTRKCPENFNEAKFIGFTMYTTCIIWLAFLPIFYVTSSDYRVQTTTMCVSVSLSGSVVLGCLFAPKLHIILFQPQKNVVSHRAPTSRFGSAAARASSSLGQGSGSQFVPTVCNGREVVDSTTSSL

[4] = biological target: Metabotropic glutamate receptor 1 (Homo sapiens) (UniProt Q13255); assay: Negative allosteric modulation of mGluR1 (unknown origin) expressed in HEK293 cells assessed as inhibition of glutamate-induced Ca2+ release at 50 uM by fluorescence assay; type: functional, cell-based; in short: as §1
Chain of Metabotropic glutamate receptor 1 (Homo sapiens) (Q13255 19-1194 limits assumed): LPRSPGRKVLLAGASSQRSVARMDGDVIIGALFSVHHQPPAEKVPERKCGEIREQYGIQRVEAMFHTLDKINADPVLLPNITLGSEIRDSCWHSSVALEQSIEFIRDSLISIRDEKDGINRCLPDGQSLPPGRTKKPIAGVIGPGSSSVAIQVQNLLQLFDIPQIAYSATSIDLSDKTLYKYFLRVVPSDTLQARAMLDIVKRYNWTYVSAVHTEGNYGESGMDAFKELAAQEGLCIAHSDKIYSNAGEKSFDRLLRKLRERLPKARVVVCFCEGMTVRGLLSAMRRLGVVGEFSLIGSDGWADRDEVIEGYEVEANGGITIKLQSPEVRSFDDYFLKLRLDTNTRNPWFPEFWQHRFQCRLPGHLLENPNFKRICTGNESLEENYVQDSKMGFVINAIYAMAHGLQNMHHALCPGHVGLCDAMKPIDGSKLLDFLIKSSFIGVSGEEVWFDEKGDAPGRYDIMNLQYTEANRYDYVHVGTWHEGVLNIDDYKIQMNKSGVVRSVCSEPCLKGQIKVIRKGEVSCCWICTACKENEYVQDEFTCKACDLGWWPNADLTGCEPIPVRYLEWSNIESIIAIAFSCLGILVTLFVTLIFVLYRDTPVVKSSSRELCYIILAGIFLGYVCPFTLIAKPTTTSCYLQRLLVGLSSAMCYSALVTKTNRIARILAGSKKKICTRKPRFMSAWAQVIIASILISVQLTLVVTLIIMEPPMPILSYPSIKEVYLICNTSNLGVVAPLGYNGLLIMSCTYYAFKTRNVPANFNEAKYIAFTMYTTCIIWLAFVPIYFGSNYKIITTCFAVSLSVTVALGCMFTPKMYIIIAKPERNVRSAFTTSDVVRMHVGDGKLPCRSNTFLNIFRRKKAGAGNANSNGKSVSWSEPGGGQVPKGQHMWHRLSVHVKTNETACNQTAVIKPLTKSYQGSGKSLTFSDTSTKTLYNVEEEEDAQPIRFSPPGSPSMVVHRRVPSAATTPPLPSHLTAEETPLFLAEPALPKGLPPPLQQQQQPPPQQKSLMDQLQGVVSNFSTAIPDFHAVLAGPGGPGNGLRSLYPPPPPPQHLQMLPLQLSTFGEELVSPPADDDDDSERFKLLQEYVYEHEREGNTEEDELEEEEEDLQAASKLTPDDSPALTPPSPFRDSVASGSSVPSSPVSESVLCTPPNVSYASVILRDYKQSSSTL

GABA-B receptor = GABA-B receptor (Homo sapiens, UniProt O75899+Q9UBS5); assay: (§2) Negative allosteric modulation of recombinant HA-tagged GB1 subunit/Flag-tagged GB2 subunit receptor (unknown origin) expressed in HEK293 cells co-expressing Gqi9 G-protein assessed as inhibition of GABA-induced IP production by liquid scintillation counting; type: cell-based
Chain of GABA-B receptor (Q9UBS5 whole entry): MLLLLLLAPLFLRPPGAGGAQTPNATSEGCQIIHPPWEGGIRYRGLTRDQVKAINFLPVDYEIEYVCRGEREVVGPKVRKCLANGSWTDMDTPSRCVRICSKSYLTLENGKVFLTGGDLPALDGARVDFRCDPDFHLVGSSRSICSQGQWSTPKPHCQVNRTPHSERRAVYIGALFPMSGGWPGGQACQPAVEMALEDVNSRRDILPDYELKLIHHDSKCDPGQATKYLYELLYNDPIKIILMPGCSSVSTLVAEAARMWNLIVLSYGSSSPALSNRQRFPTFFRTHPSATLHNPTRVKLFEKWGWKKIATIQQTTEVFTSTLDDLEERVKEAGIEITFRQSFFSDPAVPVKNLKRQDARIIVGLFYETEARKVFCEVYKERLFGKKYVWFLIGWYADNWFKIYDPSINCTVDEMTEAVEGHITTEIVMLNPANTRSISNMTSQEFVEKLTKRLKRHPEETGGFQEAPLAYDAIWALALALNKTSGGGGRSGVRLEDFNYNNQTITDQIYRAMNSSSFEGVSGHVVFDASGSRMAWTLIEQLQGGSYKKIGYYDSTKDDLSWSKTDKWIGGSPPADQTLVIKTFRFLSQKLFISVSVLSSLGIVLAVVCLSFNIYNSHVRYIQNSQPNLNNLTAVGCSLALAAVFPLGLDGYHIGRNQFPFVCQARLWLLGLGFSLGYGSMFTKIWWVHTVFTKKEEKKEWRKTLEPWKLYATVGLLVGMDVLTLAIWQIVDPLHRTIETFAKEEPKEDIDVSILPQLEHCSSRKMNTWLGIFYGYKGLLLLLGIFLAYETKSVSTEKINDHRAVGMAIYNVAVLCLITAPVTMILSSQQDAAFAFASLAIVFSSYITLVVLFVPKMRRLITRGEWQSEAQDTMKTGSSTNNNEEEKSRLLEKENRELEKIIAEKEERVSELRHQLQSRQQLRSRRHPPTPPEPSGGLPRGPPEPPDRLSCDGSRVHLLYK
Chain of GABA-B receptor (O75899 whole entry): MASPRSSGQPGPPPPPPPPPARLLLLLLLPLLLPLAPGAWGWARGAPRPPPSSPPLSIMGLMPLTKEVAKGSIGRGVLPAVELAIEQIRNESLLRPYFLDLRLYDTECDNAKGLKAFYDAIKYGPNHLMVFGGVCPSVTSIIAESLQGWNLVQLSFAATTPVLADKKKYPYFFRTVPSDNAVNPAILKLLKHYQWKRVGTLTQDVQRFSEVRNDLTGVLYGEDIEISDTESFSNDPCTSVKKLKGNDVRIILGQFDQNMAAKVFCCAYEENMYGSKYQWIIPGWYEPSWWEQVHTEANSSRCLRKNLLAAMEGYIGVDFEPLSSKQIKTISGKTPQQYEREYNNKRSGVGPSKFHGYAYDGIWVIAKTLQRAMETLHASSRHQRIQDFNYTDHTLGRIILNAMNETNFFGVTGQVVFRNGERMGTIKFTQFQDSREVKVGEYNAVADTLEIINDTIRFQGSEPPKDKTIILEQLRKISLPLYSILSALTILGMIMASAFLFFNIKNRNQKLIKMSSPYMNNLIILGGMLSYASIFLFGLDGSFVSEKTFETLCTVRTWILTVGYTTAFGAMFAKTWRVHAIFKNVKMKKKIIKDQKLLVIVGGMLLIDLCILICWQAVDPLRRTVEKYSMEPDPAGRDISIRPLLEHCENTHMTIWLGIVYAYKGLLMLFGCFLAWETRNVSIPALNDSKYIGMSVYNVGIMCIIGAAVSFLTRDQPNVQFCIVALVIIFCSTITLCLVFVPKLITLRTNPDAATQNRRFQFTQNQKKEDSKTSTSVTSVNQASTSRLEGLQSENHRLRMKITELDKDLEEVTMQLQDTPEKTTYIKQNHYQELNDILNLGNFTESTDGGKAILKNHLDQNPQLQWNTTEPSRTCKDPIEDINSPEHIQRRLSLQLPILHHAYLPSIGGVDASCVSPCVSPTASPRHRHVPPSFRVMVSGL
In short: (§3)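 IP3 formation in HEK293 cells overexpressing GABA_B receptors (GB1 + GB2) and Gq_i9 chimeric proteins. Compounds were tested at 100 μM against GABA 1 μM, with GABA dose-response curves run with or without compound. Inhibition curves were run with compound titrated in the presence of 1 μM GABA to derive IC50. Data are mean SEM of three independent experiments.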

[5] = biological target: T1, GABA-B receptor (Homo sapiens); assay: as §2; type: cell-based; in short: as §3
[6] = biological target: T1, GABA-B receptor (Homo sapiens); assay: Negative allosteric modulation of recombinant HA-tagged GB1 subunit/Flag-tagged GB2 subunit receptor (unknown origin) expressed in HEK293 cells co-expressing Gqi9 G-protein assessed as inhibition of GABA-induced Ca2+ release at 50 uM by fluorescence assay; type: functional, cell-based; in short: as §1
HEK293 = assay: Effect on ERK1/2 protein expression in HEK293 cells at 100 uM by immunoblotting; type: functional, cell-based; settings: Homo sapiens
In short: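 ERK1/2 phosphorylation in HEK293 cells overexpressing GABA_B receptors (GB1 + GB2), stimulated with baclofen (100 μM) or CGP7930 (100 μM), with or without test compound at 100 μM. Data are mean SEM of three independent experiments. Significance was taken versus agonist alone.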

Compound: CC(C)(C)c1cc(/C=C/C(=O)C(=O)O)cc(C(C)(C)C)c1O
- inhibition [1]: inactive
- inhibition [2]: inactive
- inhibition [3]: inactive
- inhibition [4]: inactive
- IC50 (GABA-B receptor): 37.9 µM
- inhibition [5]: Dose-dependent effect
- inhibition [6]: Active

Compound: COC(O)CC(O)c1cc(C(C)(C)C)c(O)c(C(C)(C)C)c1 (stereo not given)
- inhibition (HEK293): inactive

Compound: CC(C)(C)c1cc(/C=C/C=O)cc(C(C)(C)C)c1O
- IC50 (GABA-B receptor): 21.3 µM
- inhibition [5]: Dose-dependent effect
